{"data": "Results gathered from unrelated publications", "target": "Rhodopsin kinase GRK7 (GRK7, Homo sapiens, UniProt Q8WTQ7)", "Sequence (Q8WTQ7 1-553, as in one of the studies)": "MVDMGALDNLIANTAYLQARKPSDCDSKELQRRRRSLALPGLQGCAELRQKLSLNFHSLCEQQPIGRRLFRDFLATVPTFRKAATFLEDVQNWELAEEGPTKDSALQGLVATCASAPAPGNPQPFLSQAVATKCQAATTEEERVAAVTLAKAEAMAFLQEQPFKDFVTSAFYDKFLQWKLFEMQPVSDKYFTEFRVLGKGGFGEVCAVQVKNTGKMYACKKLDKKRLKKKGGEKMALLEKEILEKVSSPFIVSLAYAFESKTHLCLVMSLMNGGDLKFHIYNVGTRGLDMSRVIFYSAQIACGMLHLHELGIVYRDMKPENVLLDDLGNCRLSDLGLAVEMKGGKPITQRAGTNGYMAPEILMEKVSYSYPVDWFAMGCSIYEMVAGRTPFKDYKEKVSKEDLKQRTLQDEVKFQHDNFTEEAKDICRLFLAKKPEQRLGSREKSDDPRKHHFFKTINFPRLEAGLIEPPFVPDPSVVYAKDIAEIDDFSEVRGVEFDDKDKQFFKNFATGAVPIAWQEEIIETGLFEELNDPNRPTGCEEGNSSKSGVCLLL", "note": "Compare with care: the assays were run in different laboratories."}
{"SMILES": "F[C@@H]1CCN(c2nccc(-c3cnn4ncccc34)n2)C1", "test": "binding", "conditions": "1 µM", "remaining binding": "100%"}
{"SMILES": "CCC(=O)N[C@@H]1CC[C@H](C(=O)N(C)c2ccc(-c3nc4ccccc4o3)cc2)C1", "test": "cell-free assay, competition with immobilised ligand", "conditions": "1 µM", "remaining binding": "93%"}
{"SMILES": "O=C(c1ccc(Nc2ncc(Cl)c(-c3ccc(Cl)s3)n2)cc1)N1CCC(N2CCCC2)CC1", "test": "binding, competition with immobilised ligand", "conditions": "1 µM", "remaining binding": "84%"}
{"SMILES": "COc1ccnn2ncc(-c3ccnc(N(C)C)n3)c12", "test": "binding", "conditions": "1 µM", "remaining binding": "94%"}
{"SMILES": "CCCOc1ccc([C@@H]2[C@@H](C(=O)O)[C@H](c3ccc4c(c3)OCO4)CN2CC(=O)Nc2c(CC)cccc2CC)cc1", "test": "cell-free assay, competition with immobilised ligand", "conditions": "1 µM", "remaining binding": "99%"}
{"SMILES": "N[C@@H]1CCN(c2nccc(-c3cnn4ncccc34)n2)C1", "test": "binding", "conditions": "1 µM", "remaining binding": "100%"}
{"SMILES": "FC(F)(F)Oc1cccc(-c2cnc3ccc(-c4ccncc4)nn23)c1", "test": "cell-free assay, competition with immobilised ligand", "conditions": "5 µM", "remaining binding": "24%"}
{"SMILES": "Nc1ncc2c(n1)-c1c([nH]c3ccc(C#CC4CC4)cc13)CCCC2", "test": "binding, competition with immobilised ligand", "conditions": "1 µM", "remaining binding": "93%"}
{"SMILES": "c1cncc(-c2cccc(Nc3nccc(NC4CCCCC4)n3)c2)c1", "test": "binding, competition with immobilised ligand", "conditions": "10 µM", "remaining binding": "16%"}
{"SMILES": "COc1cc(-c2cn(C3CCc4ccccc4N(CC(F)(F)F)C3=O)nn2)ccc1-n1ccc(C)n1 (stereo not shown)", "test": "cell-free assay, competition with immobilised ligand", "conditions": "1 µM", "remaining binding": "87%"}
{"SMILES": "O=C(NCC1CCOCC1)c1n[nH]cc1NC(=O)c1c(F)cccc1F", "test": "binding, competition with immobilised ligand", "conditions": "1 µM", "remaining binding": "89%"}
{"SMILES": "O=C(NCCCC1CCCCC1)c1ccc(CNC(=O)c2cnn(-c3ccccc3)c2C(F)(F)F)cc1", "test": "cell-free assay, competition with immobilised ligand", "conditions": "0.1 µM", "remaining binding": "100%"}
{"SMILES": "O=C(c1ccc(Nc2nccc(-c3cc4ccccc4s3)n2)cc1)N1CCC(N2CCCC2)CC1", "test": "binding, competition with immobilised ligand", "conditions": "1 µM", "remaining binding": "79%"}
{"SMILES": "C[C@@H](c1ccc(-n2cnc3c(N)ncnc32)cc1)N1CCc2nn(C)c(Cc3ccccc3)c2C1=O", "test": "binding, competition with immobilised ligand", "conditions": "0.1 µM", "remaining binding": "72%"}
{"SMILES": "Cc1cnn2ncc(-c3ccnc(N(C)C)n3)c2c1", "test": "binding", "conditions": "1 µM", "remaining binding": "84%"}
{"SMILES": "O=C(c1ccc(Nc2ncc(Cl)c(-c3cc4ccccc4s3)n2)cc1)N1CCC(N2CCCC2)CC1", "test": "binding, competition with immobilised ligand", "conditions": "1 µM", "remaining binding": "56%"}
{"SMILES": "COc1cnc(Nc2cccc(S(N)(=O)=O)c2)nc1N1CCN(c2ccccc2)CC1", "test": "binding, competition with immobilised ligand", "conditions": "1 µM", "remaining binding": "58%"}
{"SMILES": "CN(C)CC#Cc1ccc(OCCCc2sc(N3CCc4cccc(C(=O)Nc5nc6ccccc6s5)c4C3)nc2C(=O)O)c(F)c1", "test": "cell-free assay, competition with immobilised ligand", "conditions": "1 µM", "remaining binding": "97%"}
{"SMILES": "c1cnn2ncc(-c3ccnc(N4CCC45COC5)n3)c2c1", "test": "binding", "conditions": "1 µM", "remaining binding": "66%"}
{"SMILES": "COc1cnc(Nc2cccc(S(N)(=O)=O)c2)nc1N1CCN(c2ccccc2)C(=O)C1", "test": "binding, competition with immobilised ligand", "conditions": "1 µM", "remaining binding": "61%"}
{"SMILES": "CN(C)c1nccc(-c2cnn3ncccc23)n1", "test": "binding", "conditions": "1 µM", "remaining binding": "100%"}
{"SMILES": "FC(F)(F)c1ccc2c(c1)nc(-c1cccnc1)n2C1CC1", "test": "cell-free assay, competition with immobilised ligand", "conditions": "1 µM", "remaining binding": "81%"}
